According to ChEMBL document CHEMBL3758168, “Hybrid triazoles: Design and synthesis as potential dual inhibitor of growth and efflux inhibition in tuberculosis” (Eur J Med Chem, 2016):
Converted amounts (≈) assume the structure as drawn.

Assays:
[1] = test system: Mycolicibacterium smegmatis; test: Anti-tubercular activity against Mycobacterium smegmatis MC2 155 ATCC 700084 after 3 days by microdilution method; format: functional; settings: MC2 155 ATCC 700084, 72 h
Summary of the method: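 M. smegmatis mc2155 grown in MB7H9 + 10% OADC at 37 °C with shaking to OD600 0.8. Inoculum set to 0.5 McFarland, diluted 1:100, and mixed 1:1 with two-fold serial dilutions in MB7H9. Plates incubated 3 days at 37 °C with growth and sterility controls. MIC taken as the lowest concentration with no visible growth.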

[2] = Cytotoxicity against human MDM assessed as cell viability after 3 days by Alamar blue dye-based fluorocytometric analysis relative to control; settings: 72 h
[3] = test system: Mycobacterium tuberculosis; test: Anti-tubercular activity against Mycobacterium tuberculosis H37Rv ATCC 27294T after 7 days by mircodilution method; format: functional; settings: 168 h
Summary of the method: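 H37Rv grown static in MB7H9 + 10% OADC at 37 °C to OD600 0.8, then diluted to about 10^5 cells/ml. Mixed 1:1 with two-fold serial dilutions in MB7H9/OADC and incubated 7 days at 37 °C. MTT added to final 2.5% and plates incubated overnight. MIC is the lowest concentration with no colour change. Run in triplicate.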

| Compound | MIC [1] | IC50 [2] | MIC [3] |
| --- | --- | --- | --- |
| CCOC(=O)CC(=O)CSc1nnc(COc2ccccc2C2=NOC(c3ccc(Cl)cc3Cl)C2)n1NC(C)=O (stereo unspecified) | 512 µg/mL (≈ 844 µM) |  |  |
| CCSc1nnc(COc2ccccc2C2=NOC(c3ccc(Cl)cc3Cl)C2)n1NC(=O)CCl (stereo unspecified) | 512 µg/mL (≈ 947 µM) |  |  |
| CSc1nnc(COc2ccccc2C2=NOC(c3ccc(Cl)cc3Cl)C2)n1NC(=O)CCl (stereo unspecified) | 32 µg/mL (≈ 60.7 µM) | 2.7 µg/mL (≈ 5.12 µM) |  |
| C/C=C/Sc1nnc(COc2ccccc2C2=NOC(c3ccc(Cl)cc3Cl)C2)n1NC(=O)CCl (stereo unspecified) | > 512 µg/mL |  |  |
| C/C=C/Sc1nnc(COc2ccccc2C2=NOC(c3ccc(Cl)cc3Cl)C2)n1NC(C)=O (stereo unspecified) | 512 µg/mL (≈ 988 µM) |  |  |
| CCCCSc1nnc(COc2ccccc2C2=NOC(c3ccc(Cl)cc3Cl)C2)n1NC(=O)c1ccccc1 (stereo unspecified) | 64 µg/mL (≈ 107 µM) | 2.5 µg/mL (≈ 4.19 µM) |  |
| C/C=C/Sc1nnc(COc2ccccc2C2=NOC(c3ccc(Cl)cc3Cl)C2)n1NC(=O)c1ccccc1 (stereo unspecified) | 128 µg/mL (≈ 221 µM) |  |  |
| Nn1c(S)nnc1COc1ccccc1C1=NOC(c2ccc(Cl)cc2Cl)C1 (stereo unspecified) | 2 µg/mL (≈ 4.58 µM) | 87.3 µg/mL (≈ 200 µM) |  |
| CC(=O)Nn1c(COc2ccccc2C2=NOC(c3ccc(Cl)cc3Cl)C2)nnc1SCC(C)C (stereo unspecified) | > 256 µg/mL |  |  |
| O=C(CCl)Nn1c(S)nnc1COc1ccccc1C1=NOC(c2ccc(Cl)cc2Cl)C1 (stereo unspecified) | 16 µg/mL (≈ 31.2 µM) | 3.2 µg/mL (≈ 6.24 µM) |  |
| CCSc1nnc(COc2ccccc2C2=NOC(c3ccc(Cl)cc3Cl)C2)n1NC(=O)c1ccccc1 (stereo unspecified) | 4 µg/mL (≈ 7.04 µM) | 1.8 µg/mL (≈ 3.17 µM) |  |
| CCOC(=O)CSc1nnc(COc2ccccc2C2=NOC(c3ccc(Cl)cc3Cl)C2)n1NC(=O)c1ccccc1 (stereo unspecified) | 64 µg/mL (≈ 102 µM) |  |  |
| CSc1nnc(COc2ccccc2C2=NOC(c3ccc(Cl)cc3Cl)C2)n1NC(C)=O (stereo unspecified) | 32 µg/mL (≈ 65 µM) | 2.7 µg/mL (≈ 5.48 µM) |  |
| CC(C)CSc1nnc(COc2ccccc2C2=NOC(c3ccc(Cl)cc3Cl)C2)n1NC(=O)CCl (stereo unspecified) | 1020 µg/mL (≈ 1800 µM) |  |  |
| CCCCSc1nnc(COc2ccccc2C2=NOC(c3ccc(Cl)cc3Cl)C2)n1NC(C)=O (stereo unspecified) | 32 µg/mL (≈ 59.9 µM) | 2.6 µg/mL (≈ 4.86 µM) |  |
| CCCCSc1nnc(COc2ccccc2C2=NOC(c3ccc(Cl)cc3Cl)C2)n1NC(=O)CCl (stereo unspecified) | 32 µg/mL (≈ 56.2 µM) | 2.8 µg/mL (≈ 4.92 µM) |  |
| CC(=O)Nn1c(S)nnc1COc1ccccc1C1=NOC(c2ccc(Cl)cc2Cl)C1 (stereo unspecified) | 8 µg/mL (≈ 16.7 µM) | 1.3 µg/mL (≈ 2.72 µM) |  |
| CCOC(=O)CSc1nnc(COc2ccccc2C2=NOC(c3ccc(Cl)cc3Cl)C2)n1NC(C)=O (stereo unspecified) | > 64 µg/mL |  |  |

| Compound | MIC [1] | IC50 [2] | MIC [3] |
| --- | --- | --- | --- |
| CSc1nnc(COc2ccccc2C2=NOC(c3ccc(Cl)cc3Cl)C2)n1NC(=O)c1ccccc1 (stereo unspecified) | 32 µg/mL (≈ 57.7 µM) | 2.2 µg/mL (≈ 3.97 µM) |  |
| C=CCSc1nnc(COc2ccccc2C2=NOC(c3ccc(Cl)cc3Cl)C2)n1NC(=O)CCl (stereo unspecified) | 256 µg/mL (≈ 463 µM) |  |  |
| O=C(CCl)Nn1c(COc2ccccc2C2=NOC(c3ccc(Cl)cc3Cl)C2)nnc1Sc1ccccc1 (stereo unspecified) | 128 µg/mL (≈ 217 µM) |  |  |
| C=CCSc1nnc(COc2ccccc2C2=NOC(c3ccc(Cl)cc3Cl)C2)n1NC(=O)c1ccccc1 (stereo unspecified) | 128 µg/mL (≈ 221 µM) |  |  |
| CC(=O)Nn1c(COc2ccccc2C2=NOC(c3ccc(Cl)cc3Cl)C2)nnc1Sc1ccccc1 (stereo unspecified) | > 512 µg/mL |  |  |
| C=CCSc1nnc(COc2ccccc2C2=NOC(c3ccc(Cl)cc3Cl)C2)n1NC(C)=O (stereo unspecified) | 256 µg/mL (≈ 494 µM) |  |  |
| O=C(Nn1c(S)nnc1COc1ccccc1C1=NOC(c2ccc(Cl)cc2Cl)C1)c1ccccc1 (stereo unspecified) | 32 µg/mL (≈ 59.2 µM) | 1.7 µg/mL (≈ 3.15 µM) |  |
| CCOC(=O)CC(=O)CSc1nnc(COc2ccccc2C2=NOC(c3ccc(Cl)cc3Cl)C2)n1NC(=O)CCl (stereo unspecified) | 128 µg/mL (≈ 200 µM) |  |  |
| CCOC(=O)CSc1nnc(COc2ccccc2C2=NOC(c3ccc(Cl)cc3Cl)C2)n1NC(=O)CCl (stereo unspecified) | 128 µg/mL (≈ 214 µM) |  |  |
| CCOC(=O)CC(=O)CSc1nnc(COc2ccccc2C2=NOC(c3ccc(Cl)cc3Cl)C2)n1NC(=O)c1ccccc1 (stereo unspecified) | 512 µg/mL (≈ 766 µM) |  |  |
| O=C(Nn1c(COc2ccccc2C2=NOC(c3ccc(Cl)cc3Cl)C2)nnc1Sc1ccccc1)c1ccccc1 (stereo unspecified) | 256 µg/mL (≈ 415 µM) |  |  |
| CC(C)CSc1nnc(COc2ccccc2C2=NOC(c3ccc(Cl)cc3Cl)C2)n1NC(=O)c1ccccc1 (stereo unspecified) | 512 µg/mL (≈ 858 µM) |  |  |
| NCC[C@H](O)C(=O)N[C@@H]1C[C@H](N)[C@@H](O[C@H]2O[C@H](CN)[C@@H](O)[C@H](O)[C@H]2O)[C@H](O)[C@H]1O[C@H]1O[C@H](CO)[C@@H](O)[C@H](N)[C@H]1O [AMIKACIN] |  |  | 2 µg/mL (≈ 3.42 µM) |
| CC[n+]1c(-c2ccccc2)c2cc(N)ccc2c2ccc(N)cc21.[Br-] [HOMIDIUM BROMIDE] |  |  | 12.5 µg/mL |
| NNC(=O)c1ccncc1 [ISONIAZID] |  |  | 0.1 µg/mL (≈ 0.729 µM) |
| CC1COc2c(N3CCN(C)CC3)c(F)cc3c(=O)c(C(=O)O)cn1c23 (stereo unspecified) [OFLOXACIN] |  |  | 2 µg/mL (≈ 5.53 µM) |
| CO[C@H]1/C=C/O[C@@]2(C)Oc3c(C)c(O)c4c(O)c(c(/C=N/N5CCN(C)CC5)c(O)c4c3C2=O)NC(=O)/C(C)=C\C=C\[C@H](C)[C@H](O)[C@@H](C)[C@@H](O)[C@@H](C)[C@H](OC(C)=O)[C@@H]1C [RIFAMPIN] |  |  | 1 µg/mL (≈ 1.22 µM) |
